Assay [1] deals with HepG2. Put plainly: Cytotoxic activity against human HepG2 cells by MTT assay. In kind it is functional, cell-based. A digest of the protocol:
(§1)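 Adherent cancer cell lines, viability read by MTT assay. Doxorubicin served as reference drug for A549, HepG2 and HuCCA-1, and etoposide also for HepG2. IC50 determined.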
For orientation: Tetrazolium dyes change colour on reduction, which living cells bring about.

Assay [2] relates to Escherichia coli. Put plainly: Antibacterial activity against Escherichia coli after 20 hrs by broth microdilution method. It is filed as functional. The gist of the method: (§2)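 Compounds dissolved in DMSO and two-fold serially diluted in 96-well plates, with final DMSO ≤0.5% (v/v). Inocula prepared in normal saline and adjusted to 0.5 McFarland turbidity. Plates incubated at 36 °C for 20 h, then absorbance read at 600 nm. MIC taken as the lowest concentration inhibiting growth.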
For orientation: In broth dilution the organism is exposed to a series of concentrations in liquid medium.

The subject of assay [3] is Enterococcus faecalis. Put plainly: Antibacterial activity against Enterococcus faecalis after 20 hrs by broth microdilution method. In kind it is functional. The gist of the method: as §2
For assay [4], the system named is MOLT-3. Description: Cytotoxic activity against human MOLT3 cells by XTT assay. In kind it is functional, cell-based. The gist of the method: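 Non-adherent MOLT-3 leukemia cells, viability read by XTT assay. Etoposide served as reference drug. IC50 determined.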
For assay [5], the system named is Staphylococcus epidermidis. Put plainly: Antibacterial activity against Staphylococcus epidermidis after 20 hrs by broth microdilution method. In kind it is functional. The gist of the method: as §2
In assay [6] the test system is Shigella flexneri. Put plainly: Antibacterial activity against Shigella flexneri after 20 hrs by broth microdilution method. In kind it is functional. The gist of the method:
as §2

In assay [7] the test system is Bacillus cereus. Description: Antibacterial activity against Bacillus cereus after 20 hrs by broth microdilution method. In kind it is functional. A digest of the protocol:
as §2

Assay [8] relates to Staphylococcus aureus. Put plainly: Antibacterial activity against Staphylococcus aureus after 20 hrs by broth microdilution method. In kind it is functional. A digest of the protocol:
as §2

Assay [9] relates to Salmonella typhimurium. Description: Antibacterial activity against Salmonella typhimurium after 20 hrs by broth microdilution method. In kind it is functional. The following applies: Salmonella enterica subsp. enterica serovar Typhimurium. The gist of the method:
as §2

Assay [10] relates to Pseudomonas aeruginosa. Description: Antibacterial activity against Pseudomonas aeruginosa after 20 hrs by broth microdilution method. It is filed as functional. The gist of the method: as §2
Assay [11] deals with HuCC-A1. Description: Cytotoxic activity against human HuCCa1 cells by MTT assay. It is filed as functional, cell-based. A digest of the protocol:
as §1

Results on 13 molecules are retold here after ChEMBL document CHEMBL4020704, “Metabolite diversification by cultivation of the endophytic fungus Dothideomycete sp. in halogen containing media: Cultivation of terrestrial fungus in seawater” (Bioorg Med Chem, 2017).

Structures are written as SMILES. Values after ≈ are worked out from the molar mass of the structure shown. Active and inactive are the calls of the source.

For `CO[C@@H](/C=C/C=C(\C)[C@H](O)[C@H](C)C(=O)O[C@H]1C[C@H](C)C[C@@H]2C=C[C@H](C)[C@](C)(C(=O)[C@H](O)CO)[C@@H]12)[C@H](C)O`, the result in assay [1], in assay [2], in [3], in assay [4], in assay [5] and in [6] was inactive. The outcome in [7], in assay [8], in assay [9], in assay [10] and in assay [11] was inactive.

`C/C(=C\C=C\[C@H](O)[C@@H](C)O)[C@H](O)[C@H](C)C(=O)O[C@H]1C[C@H](CO)C[C@@H]2C=C[C@H](C)[C@](C)(C(=O)CCO)[C@@H]12`: the result in [1], in [2], in [3], in assay [4], in assay [5] and in assay [6] was inactive. The result in assay [7], in assay [8], in assay [9], in [10] and in assay [11] was inactive.

What is called MIC is the smallest concentration in the dilution series that meets the test's criterion for growth inhibition. Consider `CN(C)[C@@H]1C(O)=C(C(N)=O)C(=O)[C@@]2(O)C(O)=C3C(=O)c4c(O)cccc4[C@@](C)(O)[C@H]3C[C@@H]12` [TETRACYCLINE], for which the MIC in [5] was determined as 1.56 µg/mL (≈ 3.51 µM); in assay [7], 6.25 µg/mL (≈ 14.1 µM); in [8], 0.78 µg/mL (≈ 1.76 µM).

As to `O=C(N[C@H](CO)[C@H](O)c1ccc([N+](=O)[O-])cc1)C(Cl)Cl` [CHLORAMPHENICOL], the minimum inhibitory concentration (MIC) in assay [5], in assay [7] and in assay [8] was 0.78 µg/mL (≈ 2.41 µM) throughout.

For the molecule `C[C@H]1C=C[C@H]2C[C@@](O)(CO)CC[C@@H]2[C@@]1(C)C(=O)CCO`, the outcome in [1], in assay [2], in [3], in [4], in assay [5] and in assay [6] was inactive. In addition, the outcome in assay [7], in [8], in [9], in assay [10] and in [11] was inactive.

Usually IC50 stands for the concentration needed to halve the response being measured. Low values mean higher potency, high ones lower potency. As to `COc1cc([C@@H]2c3cc4c(cc3[C@@H](O[C@@H]3O[C@@H]5CO[C@@H](C)O[C@H]5[C@H](O)[C@H]3O)[C@H]3COC(=O)[C@H]23)OCO4)cc(OC)c1O` [ETOPOSIDE], the IC50 stood at 24.3 µg/mL (≈ 41.3 µM) in assay [1] and 0.04 µg/mL (≈ 0.068 µM) in assay [4].

Consider `C/C(=C\C=C\[C@H](O)[C@H](C)O)[C@H](O)[C@H](C)C(=O)O[C@H]1C[C@H](C)C[C@@H]2C=C[C@H](C)[C@](C)(C(=O)[C@H](O)CO)[C@@H]12`, for which the outcome in [1], in assay [2], in assay [3], in assay [4], in assay [5] and in assay [6] was inactive. Also, the outcome in [7], in assay [8], in assay [9], in assay [10] and in assay [11] was inactive.

For `CC1=CC2=C(CC(C)C(=O)C[C@H](C)O)C(=O)[C@](C)(O)[C@@H](O)C2=CO1` (stereo partly drawn), the outcome in [1], in [2], in assay [3], in [4], in assay [5] and in assay [6] was inactive. Besides, the outcome in [7], in assay [8], in assay [9], in assay [10] and in [11] was inactive.

For the molecule `CO[C@@H](/C=C/C=C(\C)[C@H](O)[C@H](C)C(=O)O[C@H]1C[C@H](C)C[C@@H]2C=C[C@H](C)[C@](C)(C(=O)[C@H](O)CO)[C@@H]12)[C@@H](C)O`, the result in [1], in assay [2], in [3], in assay [4], in assay [6] and in assay [9] was inactive. The outcome in [10] and in assay [11] was inactive. The MIC in assay [5], in assay [7] and in assay [8] was 100 µg/mL (≈ 191 µM) throughout.

Regarding `C[C@H]1C=C[C@H]2C[C@@H](CO)C[C@H](O)[C@@H]2[C@@]1(C)C(=O)[C@H](O)CO`, the outcome in [1], in assay [2], in [3], in [4], in [5] and in assay [6] was inactive. Also, the outcome in [7], in [8], in assay [9], in [10] and in assay [11] was inactive.

Regarding `CC1=CC2=C(C[C@H](C)C3=CC(=O)CC(C)O3)C(=O)[C@](C)(O)[C@@H](O)C2=CO1` (stereo partly drawn), the outcome in [1], in assay [2], in assay [3], in assay [4], in assay [5] and in [6] was inactive. Besides, the result in assay [7], in assay [8], in assay [9], in assay [10] and in assay [11] was inactive.

Consider `CC1=CC2=C(C[C@@H](C)C3=CC(=O)CC(C)O3)C(=O)[C@](C)(O)[C@@H](O)C2=CO1` (stereo partly drawn), for which the result in assay [1], in [2], in assay [3], in assay [4], in [5] and in assay [6] was inactive. For the same molecule, the outcome in assay [7], in [8], in [9], in assay [10] and in assay [11] was inactive.

Molecule `COc1cccc2c1C(=O)c1c(O)c3c(c(O)c1C2=O)C[C@@](O)(C(=O)CO)C[C@@H]3O[C@H]1C[C@H](N)[C@H](O)[C@H](C)O1` [DOXORUBICIN] came in with a 50% inhibitory concentration (IC50) in assay [11] of 0.33 µg/mL (≈ 0.607 µM).
